What was measured:
Liver [1] = assay: Biodistribution in liver of rat assessed per organ at 3.6 x 10^-8 mol, iv measured after 5 mins; type: ADME, organism-based; conditions: in vivo
Summary of the method: (§1)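 [131I]-labelled tracer in water or saline, injected within 30 min of preparation. Rats given 3.6 × 10^-8 mol/rat iv, killed by ether overdose at each time point. Organs excised and radioactivity counted as % dose/organ, mean ± SD of four rats.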

Blood [2] = assay: Biodistribution in blood of rat at 3.6 x 10^-8 mol, iv measured after 2 hrs; type: ADME, organism-based; conditions: in vivo
Summary of the method: (§2)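 [131I]-6-iododopamine in water or saline, used within 30 min of preparation. Injected iv at 3.6 × 10^-8 mol/rat. Rats killed by ether overdose at 5 min to 24 h. Blood radioactivity expressed as % dose/g, mean ± SD of four rats.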

Mus musculus [3] = assay: Biodistribution in adrenal gland of mouse assessed per organ at 8 to 11 x 10^-8 mol, iv measured after 60 mins; type: ADME, organism-based; conditions: in vivo, 1 h
Summary of the method: (§3)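 [131I]- or [123I]-6-iododopamine in water or saline, used within 30 min of preparation. Injected iv at 8-11 × 10^-8 mol/mouse. Mice killed by ether overdose at 5-240 min; 3-10 mice per time point. Tissue radioactivity expressed as % dose/organ ± SD.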

[4] = Biodistribution in adrenal cortex of mongrel dog assessed per organ at 1.29 x 10^-6 mol, iv measured after 24 hrs; type: ADME, organism-based, Canis lupus familiaris; conditions: in vivo
Summary of the method: (§4)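 Radioiodinated ([123I] or [131I]) 6-iododopamine in water or saline, used within 30 min of preparation. Given iv at 1.29 × 10^-6 mol/dog; one dog per time point, killed at 2 or 24 h. Large organs counted as three samples and averaged; adrenals and thyroid taken intact and counted. Expressed as % dose/organ.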

Blood [5] = assay: Biodistribution in blood of rat at 3.6 x 10^-8 mol, iv measured after 24 hrs; type: ADME, organism-based; conditions: in vivo; summary of the method: as §2
Kidney [6] = assay: Biodistribution in kidney of mouse assessed per organ at 8 to 11 x 10^-8 mol, iv measured after 30 mins; type: ADME, organism-based; conditions: in vivo, 0.5 h; summary of the method: as §3
Liver [7] = assay: Biodistribution in liver of rat assessed per organ at 3.6 x 10^-8 mol, iv measured after 60 mins; type: ADME, organism-based; conditions: in vivo, 1 h; summary of the method: as §1
Liver [8] = assay: Biodistribution in liver of mongrel dog assessed per organ at 1.29 x 10^-6 mol, iv measured after 24 hrs; type: ADME, organism-based, Canis lupus familiaris; conditions: in vivo; summary of the method: as §4
Liver [9] = assay: Biodistribution in liver of mongrel dog assessed per organ at 1.29 x 10^-6 mol, iv measured after 2 hrs; type: ADME, organism-based, Canis lupus familiaris; conditions: in vivo; summary of the method: as §4
Kidney [10] = assay: Biodistribution in kidney of rat assessed per organ at 3.6 x 10^-8 mol, iv measured after 30 mins; type: ADME, organism-based; conditions: in vivo, 0.5 h
Summary of the method: (§5)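 [131I]-6-iododopamine in water or saline, used within 30 min of preparation. Injected iv at 3.6 × 10^-8 mol/rat. Rats killed by ether overdose at 5, 30 or 60 min, or at 2, 4 or 24 h. Tissue radioactivity expressed as % dose/organ, mean ± SD of four rats.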

[11] = Biodistribution in thyroid gland of mongrel dog assessed per organ at 1.29 x 10^-6 mol, iv measured after 24 hrs; type: ADME, organism-based, Canis lupus familiaris; conditions: in vivo
Summary of the method: (§6)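 Radioiodine-labelled tracer given at 1.29 × 10^-6 mol/dog. One dog per time point, killed at 2 or 24 h. Thyroids and other small organs were taken intact and counted. Large organs were sampled three times and averaged. Result given as % dose/organ.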

Kidney [12] = assay: Biodistribution in kidney of mouse assessed per organ at 8 to 11 x 10^-8 mol, iv measured after 120 mins; type: ADME, organism-based; conditions: in vivo, 2 h; summary of the method: as §3
Mus musculus [13] = assay: Biodistribution in thyroid gland of mouse assessed per organ at 8 to 11 x 10^-8 mol, iv measured after 120 mins; type: ADME, organism-based; conditions: in vivo, 2 h
Summary of the method: (§7)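 Tracer labelled with either 123I or 131I, in water or saline, used within 30 min of preparation. Mice dosed iv at 8-11 × 10^-8 mol/mouse and killed by ether overdose. Organs counted as % dose/organ ± SD, n = 3-10 mice per time point.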

Rattus norvegicus [14] = assay: Biodistribution in thyroid gland of rat assessed per organ at 3.6 x 10^-8 mol, iv measured after 60 mins; type: ADME, organism-based; conditions: in vivo, 1 h; summary of the method: as §1
Mus musculus [15] = assay: Biodistribution in adrenal gland of mouse assessed per organ at 8 to 11 x 10^-8 mol, iv measured after 120 mins; type: ADME, organism-based; conditions: in vivo, 2 h; summary of the method: as §3
Rattus norvegicus [16] = assay: Biodistribution in adrenal cortex of rat assessed per organ at 3.6 x 10^-8 mol, iv measured after 2 hrs; type: ADME, organism-based; conditions: in vivo; summary of the method: as §5
Blood [17] = assay: Biodistribution in blood of rat at 3.6 x 10^-8 mol, iv measured after 4 hrs; type: ADME, organism-based; conditions: in vivo; summary of the method: as §2
Rattus norvegicus [18] = assay: Biodistribution in adrenal cortex of rat assessed per organ at 3.6 x 10^-8 mol, iv measured after 4 hrs; type: ADME, organism-based; conditions: in vivo; summary of the method: as §5
Mus musculus [19] = assay: Biodistribution in adrenal gland of mouse assessed per organ at 8 to 11 x 10^-8 mol, iv measured after 30 mins; type: ADME, organism-based; conditions: in vivo, 0.5 h; summary of the method: as §3
Kidney [20] = assay: Biodistribution in kidney of mouse assessed per organ at 8 to 11 x 10^-8 mol, iv measured after 240 mins; type: ADME, organism-based; conditions: in vivo, 4 h; summary of the method: as §3
Mus musculus [21] = assay: Biodistribution in thyroid gland of mouse assessed per organ at 8 to 11 x 10^-8 mol, iv measured after 30 mins; type: ADME, organism-based; conditions: in vivo, 0.5 h; summary of the method: as §7
Rattus norvegicus [22] = assay: Biodistribution in thyroid gland of rat assessed per organ at 3.6 x 10^-8 mol, iv measured after 30 mins; type: ADME, organism-based; conditions: in vivo, 0.5 h; summary of the method: as §1
Blood [23] = assay: Biodistribution in blood of rat at 3.6 x 10^-8 mol, iv measured after 30 mins; type: ADME, organism-based; conditions: in vivo, 0.5 h; summary of the method: as §2
Adrenal medulla [24] = assay: Biodistribution in adrenal medulla of rat assessed per organ at 3.6 x 10^-8 mol, iv measured after 5 mins; type: ADME, organism-based; conditions: in vivo; summary of the method: as §5
Rattus norvegicus [25] = assay: Biodistribution in thyroid gland of rat assessed per organ at 3.6 x 10^-8 mol, iv measured after 2 hrs; type: ADME, organism-based; conditions: in vivo; summary of the method: as §1
Adrenal medulla [26] = assay: Biodistribution in adrenal medulla of rat assessed per organ at 3.6 x 10^-8 mol, iv measured after 4 hrs; type: ADME, organism-based; conditions: in vivo; summary of the method: as §5
Kidney [27] = assay: Biodistribution in kidney of mouse assessed per organ at 8 to 11 x 10^-8 mol, iv measured after 60 mins; type: ADME, organism-based; conditions: in vivo, 1 h; summary of the method: as §3
Kidney [28] = assay: Biodistribution in kidney of rat assessed per organ at 3.6 x 10^-8 mol, iv measured after 5 mins; type: ADME, organism-based; conditions: in vivo; summary of the method: as §5
Rattus norvegicus [29] = assay: Biodistribution in thyroid gland of rat assessed per organ at 3.6 x 10^-8 mol, iv measured after 4 hrs; type: ADME, organism-based; conditions: in vivo; summary of the method: as §1
[30] = Biodistribution in thyroid gland of mongrel dog assessed per organ at 1.29 x 10^-6 mol, iv measured after 2 hrs; type: ADME, organism-based, Canis lupus familiaris; conditions: in vivo; summary of the method: as §6
Adrenal medulla [31] = assay: Biodistribution in adrenal medulla of rat assessed per organ at 3.6 x 10^-8 mol, iv measured after 24 hrs; type: ADME, organism-based; conditions: in vivo; summary of the method: as §5
Adrenal medulla [32] = assay: Biodistribution in adrenal medulla of rat assessed per organ at 3.6 x 10^-8 mol, iv measured after 60 mins; type: ADME, organism-based; conditions: in vivo, 1 h; summary of the method: as §5
Liver [33] = assay: Biodistribution in liver of mouse assessed per organ at 8 to 11 x 10^-8 mol, iv measured after 15 mins; type: ADME, organism-based; conditions: in vivo, 0.25 h; summary of the method: as §3
Rattus norvegicus [34] = assay: Biodistribution in adrenal cortex of rat assessed per organ at 3.6 x 10^-8 mol, iv measured after 30 mins; type: ADME, organism-based; conditions: in vivo, 0.5 h; summary of the method: as §5
Kidney [35] = assay: Biodistribution in kidney of rat assessed per organ at 3.6 x 10^-8 mol, iv measured after 24 hrs; type: ADME, organism-based; conditions: in vivo; summary of the method: as §5

Q: For `Br.NCCc1cc(O)c(O)cc1[131I]`, which Drug uptake (Liver [1]) is on record?
A: The Drug uptake was 4.58 %ID.

Q: And the Drug uptake (Blood [2])?
A: The Drug uptake was 0.052 %ID.

Q: And the Drug uptake (Mus musculus [3])?
A: Its Drug uptake is 0.0087 %ID.

Q: And the Drug uptake [4]?
A: The Drug uptake was 0.0104 %ID.

Q: What about the Drug uptake (Blood [5]) of the same compound?
A: The Drug uptake was 0.0062 %ID.

Q: And the Drug uptake (Kidney [6])?
A: Its Drug uptake is 1.69 %ID.

Q: What about the Drug uptake (Liver [7]) of the same compound?
A: Its Drug uptake is 0.67 %ID.

Q: And the Drug uptake (Liver [8])?
A: Its Drug uptake is 0.48 %ID.

Q: And the Drug uptake (Liver [9])?
A: The Drug uptake was 2.24 %ID.

Q: What about the Drug uptake (Kidney [10]) of the same compound?
A: Its Drug uptake is 2.37 %ID.

Q: And the Drug uptake [11]?
A: Its Drug uptake is 0.48 %ID.

Q: What about the Drug uptake (Kidney [12]) of the same compound?
A: The Drug uptake was 0.78 %ID.

Q: What about the Drug uptake (Mus musculus [13]) of the same compound?
A: Its Drug uptake is 0.176 %ID.

Q: What about the Drug uptake (Rattus norvegicus [14]) of the same compound?
A: Its Drug uptake is 0.08 %ID.

Q: What about the Drug uptake (Mus musculus [15]) of the same compound?
A: Its Drug uptake is 0.02 %ID.

Q: What about the Drug uptake (Rattus norvegicus [16]) of the same compound?
A: Its Drug uptake is 0.0028 %ID.

Q: What about the Drug uptake (Blood [17]) of the same compound?
A: The Drug uptake was 0.055 %ID.

Q: What about the Drug uptake (Rattus norvegicus [18]) of the same compound?
A: Its Drug uptake is 0.002 %ID.

Q: And the Drug uptake (Mus musculus [19])?
A: Its Drug uptake is 0.014 %ID.

Q: What about the Drug uptake (Kidney [20]) of the same compound?
A: The Drug uptake was 0.79 %ID.

Q: What about the Drug uptake (Mus musculus [21]) of the same compound?
A: Its Drug uptake is 0.084 %ID.

Q: What about the Drug uptake (Rattus norvegicus [22]) of the same compound?
A: The Drug uptake was 0.062 %ID.

Q: What about the Drug uptake (Blood [23]) of the same compound?
A: The Drug uptake was 0.48 %ID.

Q: And the Drug uptake (Adrenal medulla [24])?
A: Its Drug uptake is 0.0247 %ID.

Q: And the Drug uptake (Rattus norvegicus [25])?
A: The Drug uptake was 0.183 %ID.

Q: What about the Drug uptake (Adrenal medulla [26]) of the same compound?
A: Its Drug uptake is 0.0047 %ID.

Q: And the Drug uptake (Kidney [27])?
A: Its Drug uptake is 1 %ID.

Q: What about the Drug uptake (Kidney [28]) of the same compound?
A: The Drug uptake was 3.55 %ID.

Q: And the Drug uptake (Rattus norvegicus [29])?
A: The Drug uptake was 0.251 %ID.

Q: What about the Drug uptake [30] of the same compound?
A: The Drug uptake was 0.026 %ID.

Q: What about the Drug uptake (Adrenal medulla [31]) of the same compound?
A: The Drug uptake was 0.0021 %ID.

Q: And the Drug uptake (Adrenal medulla [32])?
A: The Drug uptake was 0.0038 %ID.

Q: What about the Drug uptake (Liver [33]) of the same compound?
A: The Drug uptake was 3.64 %ID.

Q: And the Drug uptake (Rattus norvegicus [34])?
A: Its Drug uptake is 0.0062 %ID.

Q: What about the Drug uptake (Kidney [35]) of the same compound?
A: Its Drug uptake is 0.024 %ID.
